PMC4073659 (Journal of Natural Products, 2014)

Tests used:
[1] = test system: delta toxin production (strain AH2759); assay: Quorum sensing inhibition observed by delta toxin immunoblot; type: cell-based, Staphylococcus aureus (MRSA); conditions: strain AH2759 in TSB; compounds 0.3–400 μM, AIP-2 2–500 nM; spent media
How it was run: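 Spent media from the agr P3lux reporter cultures: TSB with 10 μg/mL chloramphenicol, 1:500 inoculum, 1% DMSO final, 37 °C with shaking at 250 rpm. Wells were pooled and 0.22 μm filtered, then run on 15% SDS-PAGE and transferred to PVDF (90 min, 160 mA). Blots were blocked overnight at 4 °C in milk/BSA TBST, then probed 1 h at rt with rabbit anti-delta toxin (1:2000) and HRP anti-rabbit (1:10 000).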

[2] = test system: agr quorum-sensing system (agr P3lux reporter strain AH2759); assay: agr P3lux reporter strain assay for quorum sensing inhibition; type: cell-based, Staphylococcus aureus (CA-MRSA strain LAC, USA300); conditions: Staphylococcus aureus, read-out: agr P3lux IC50, reporter strain AH2759; cell-density-normalized luminescence; ± standard error from four-parameter logistic fit

| Structure (SMILES) | suppression of delta toxin production (immunoblot) [1] | IC50 [2] |
| --- | --- | --- |
| O=C(O)c1cc(O)c2c(c1)C(=O)c1cc(O)c(O)c(O)c1C2=O [compound 1] | dose-dependent suppression |  |
| O=C1c2cc(O)cc(O)c2C(=O)c2c(O)cc(CO)cc21 [compound 3, ω-hydroxyemodin] | dose-dependent suppression | < 10 µM |
| CC(=O)C(O)c1cc(O)c2c(c1)C(=O)c1cc(O)cc(O)c1C2=O (centres unmarked) [compound 4] | dose-dependent suppression |  |
| C[C@H](O)Cc1cc(O)c2c(c1)C(=O)c1cc(O)cc(O)c1C2=O [compound 6, (+)-2′S-isorhodoptilometrin] |  | < 10 µM |
